What all share (format): cell-based
Assay [1] has as its system Kir1.1. Put plainly: Whole-cell patch clamp, Kir1.1. The following applies: 20 μM, n = 5. In general terms: In patch-clamp work, channel activity is measured electrically.
For assay [2], the target named is T1, Kir1.1 (S44D) (Rattus norvegicus, UniProt P35560, S44D).
T1 sequence (P35560 1-391 S44D): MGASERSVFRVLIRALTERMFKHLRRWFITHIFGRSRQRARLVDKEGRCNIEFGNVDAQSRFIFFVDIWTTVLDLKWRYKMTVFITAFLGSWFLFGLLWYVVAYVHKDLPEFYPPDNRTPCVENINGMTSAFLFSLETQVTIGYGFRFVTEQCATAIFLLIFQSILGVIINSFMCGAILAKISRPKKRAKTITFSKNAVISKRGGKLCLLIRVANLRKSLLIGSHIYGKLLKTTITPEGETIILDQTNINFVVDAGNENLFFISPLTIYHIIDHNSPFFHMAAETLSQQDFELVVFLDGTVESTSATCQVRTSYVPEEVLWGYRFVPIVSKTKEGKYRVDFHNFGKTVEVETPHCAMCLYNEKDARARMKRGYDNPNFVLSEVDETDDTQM
Put plainly: Tl+ flux assay, tetracycline-inducible Kir1.1-S44D T-REx-HEK-293 cells. The following applies: IC50 Kir1.1, Tl+ flux, mean ± SEM (n = 3). A digest of the protocol:
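Monoclonal C1 T-REx-HEK-293 Kir1.1-S44D cells were grown in DMEM with 10% FBS, penicillin/streptomycin, 5 μg/mL blasticidin S and 250 μg/mL hygromycin. Channel expression was induced overnight with tetracycline. Cells were loaded with FluoZin-2 and pre-treated with test compound from 1:3 serial dilutions. Extracellular Tl+ was then added and fluorescence imaged kinetically at 20–23°C. CRC, mean ± SEM, n = 3.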

For assay [3], the target named is T2, Kir3.1/3.2 (Homo sapiens, UniProt P48051+P48549).
T2 sequence (P48549 1-501): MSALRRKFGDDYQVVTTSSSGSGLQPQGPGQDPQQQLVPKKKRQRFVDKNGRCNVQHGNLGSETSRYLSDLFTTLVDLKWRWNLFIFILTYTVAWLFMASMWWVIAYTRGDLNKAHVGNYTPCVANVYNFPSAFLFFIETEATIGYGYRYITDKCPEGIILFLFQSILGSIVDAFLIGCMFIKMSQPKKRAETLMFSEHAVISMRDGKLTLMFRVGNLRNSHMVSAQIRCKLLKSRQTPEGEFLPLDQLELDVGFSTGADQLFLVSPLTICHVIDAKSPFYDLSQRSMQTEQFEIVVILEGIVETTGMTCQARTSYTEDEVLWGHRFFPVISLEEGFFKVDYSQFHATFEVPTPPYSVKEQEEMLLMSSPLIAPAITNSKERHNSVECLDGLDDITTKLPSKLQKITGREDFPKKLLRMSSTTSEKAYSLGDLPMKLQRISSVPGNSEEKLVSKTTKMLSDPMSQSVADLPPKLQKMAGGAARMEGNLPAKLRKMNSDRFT
T2 sequence (P48051 1-423): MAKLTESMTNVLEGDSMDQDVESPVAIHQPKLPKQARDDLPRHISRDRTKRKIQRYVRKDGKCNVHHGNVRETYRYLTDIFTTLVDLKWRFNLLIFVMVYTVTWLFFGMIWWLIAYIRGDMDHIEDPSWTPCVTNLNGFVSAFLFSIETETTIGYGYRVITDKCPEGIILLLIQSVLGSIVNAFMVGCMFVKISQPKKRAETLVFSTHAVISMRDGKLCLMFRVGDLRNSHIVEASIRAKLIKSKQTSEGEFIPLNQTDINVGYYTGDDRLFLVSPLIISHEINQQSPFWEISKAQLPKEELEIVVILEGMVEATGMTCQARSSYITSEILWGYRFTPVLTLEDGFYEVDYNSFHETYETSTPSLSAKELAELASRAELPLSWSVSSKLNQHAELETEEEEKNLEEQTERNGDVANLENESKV
The experiment in a line: Two-electrode voltage clamp in Xenopus oocytes, Kir3.1/3.2. A digest of the protocol:
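Xenopus oocytes were injected with Kir3.1/3.2 or Kir3.1/3.4 cRNA and voltage-clamped with two electrodes at 20–23°C, with current at −80 mV followed over time. The bath was switched from K+-free to 90 mM K+ to activate the channel. Test compound in 90K was applied continuously at graded concentrations, then 2 mM Ba2+ was added. A final 0K switch measured leak. Time constant derived (n = 6 at 25 μM). Percent inhibition n = 4–6.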

Assay [4] deals with T3, wild type Kir7.1 (Homo sapiens, UniProt O60928).
T3 sequence (O60928 1-360): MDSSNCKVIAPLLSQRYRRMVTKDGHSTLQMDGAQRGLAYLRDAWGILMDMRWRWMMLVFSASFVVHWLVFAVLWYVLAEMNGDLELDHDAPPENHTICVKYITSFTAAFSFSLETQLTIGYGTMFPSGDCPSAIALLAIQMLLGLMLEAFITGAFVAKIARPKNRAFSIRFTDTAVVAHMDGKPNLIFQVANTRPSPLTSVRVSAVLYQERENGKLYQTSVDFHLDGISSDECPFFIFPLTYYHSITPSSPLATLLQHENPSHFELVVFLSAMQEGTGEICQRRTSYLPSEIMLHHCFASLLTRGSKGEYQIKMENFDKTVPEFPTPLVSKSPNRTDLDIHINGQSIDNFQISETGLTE
Put plainly: Whole-cell patch clamp, wild type Kir7.1 in transfected HEK-293 cells. In outline: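 HEK-293 cells were transiently co-transfected with channel plus an EGFP marker (Lipofectamine). Pipette: 135 mM KCl, 2 mM MgCl2, 1 mM EGTA, 10 mM HEPES, 2 mM Na2ATP, pH 7.3. Bath: 135 mM NaCl, 5 mM KCl, pH 7.4; some runs used 50 mM KCl. Held at −75 mV and ramped −120 to 120 mV every 5 s, at 20–23°C. Test compound was bath-applied for 2–10 min, then 2 mM BaCl2. CRC n = 4–7. τ taken from the time course.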

Turning to `Cc1ccc(OCC(O)Cn2c(=N)n(Cc3ccccc3)c3ccccc32)cc1` (centres unmarked) [Compound 1, 1-(3-benzyl-2-imino-2,3-dihydro-1H-benzo[d]imidazol-1-yl)-3-(p-tolyloxy)propan-2-ol], the “inhibition of Kir1.1” value in assay [1] was determined as 49.5 ± 0.03%. Moreover, the IC50 – broadly, the concentration needed to halve the response being measured – is 10.8 ± 3.8 µM in assay [2]; about 10 µM in assay [3]; about 1 µM in assay [4] (IC50 Kir7.1, whole-cell patch clamp, wild type Kir7.1, HEK-293). Besides, in assay [3] (TEVC oocytes, 25 μM, mean ± SEM, n = 6), the “time constant (τ) for inhibition of Kir3.1/3.2 currents” value is recorded as 28 ± 4 s. Besides, the inhibition at 10 µM in assay [3] (read-out: inhibition of GIRK current (Kir3.1/3.2)) was about 50%. The “effect on wild type Kir7.1 activity” value in assay [4] (whole-cell patch clamp, 10 μM, n = 4) is reported as “near complete inhibition”. In addition, in assay [4] (whole-cell patch clamp, 30 μM, mean ± SEM, n = 4), the “time constant for inhibition of Kir7.1” value is 14 ± 2 s.

These data come from paper PMC3254186 (Frontiers in Pharmacology, 2011).
